Screening data: PubChem BioAssay, The Scripps Research Institute Molecular Screening Center
In the library only some 2.2% were active in any assay of this set; here they are far more common.
M5 PAM: human M5 muscarinic receptor positive allosteric modulators, primary screen, CHO-K1 cells, Fluo-8 calcium fluorescence; Muscarinic acetylcholine receptor M5 (Homo sapiens), P08912; hit rate 0.3% among 360,000; AID 624038, 2012; activation, % at 3 µM; CHO-K1 hM5, ACh EC20 PAM; 0% = ACh EC20, 100% = ACh EC100;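 active = activation above the run cutoff, the mean activation of all test compounds plus 3 SD, cut at about 18% in these data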
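Measured by: Fluo-8 calcium fluorescence; material: human M5 receptor in CHO-K1 cells; schedule: Post-acetylcholine fluorescence recording 140 s; benchmarks: low control EC20 acetylcholine (0%), high control EC100 acetylcholine (100%); read-out: Max/basal fluorescence ratio as % of EC20–EC100 ACh window; compound: single dose, 3 µM nominal final test concentration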
CHRM5 agonist: human M5 muscarinic receptor agonists, primary screen, CHO-K1 cells, Fluo-8 calcium fluorescence; Muscarinic acetylcholine receptor M5 (Homo sapiens), P08912; CHO-K1 hM5 cells; 0% DMSO wells, 100% maximal acetylcholine response; activation, % at 3 µM; hit rate 0.19% among 360,000; AID 624037, 2012;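 active = activation above the run's mean over test compounds plus 3 SD, cut at about 23% in these data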;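 note: signal is peak over basal fluorescence ratio across the kinetic read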
M5 antag: human M5 muscarinic receptor antagonists, primary screen, CHO cells, Fluo-8 calcium fluorescence; Muscarinic acetylcholine receptor M5 (Homo sapiens), P08912; CHO-hM5 cells, ACh EC80; inhibition, % at 3 µM; hit rate 0.59% among 360,000;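 active = inhibition above a per-plate cutoff, the mean of that plate's test compounds plus 3 SD, cut at about 27% in these data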;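 note: 0% = acetylcholine EC80 with DMSO and 100% = DMSO without agonist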
M1 PAM: human M1 muscarinic receptor positive allosteric modulators, primary screen, CHO-K1 cells, Fluo-8 calcium fluorescence, 1536-well; Muscarinic acetylcholine receptor M1 (Homo sapiens), P11229; CHO-K1 hM1, ACh EC20; 0% = ACh EC20, 100% = maximal ACh; activation, % at 3 µM; hit rate 0.088% among 360,000; AID 588819, 2011; in the data active = activation above about 19%, passing the limit was not always enough
Target sequence (P11229 whole entry, looked up): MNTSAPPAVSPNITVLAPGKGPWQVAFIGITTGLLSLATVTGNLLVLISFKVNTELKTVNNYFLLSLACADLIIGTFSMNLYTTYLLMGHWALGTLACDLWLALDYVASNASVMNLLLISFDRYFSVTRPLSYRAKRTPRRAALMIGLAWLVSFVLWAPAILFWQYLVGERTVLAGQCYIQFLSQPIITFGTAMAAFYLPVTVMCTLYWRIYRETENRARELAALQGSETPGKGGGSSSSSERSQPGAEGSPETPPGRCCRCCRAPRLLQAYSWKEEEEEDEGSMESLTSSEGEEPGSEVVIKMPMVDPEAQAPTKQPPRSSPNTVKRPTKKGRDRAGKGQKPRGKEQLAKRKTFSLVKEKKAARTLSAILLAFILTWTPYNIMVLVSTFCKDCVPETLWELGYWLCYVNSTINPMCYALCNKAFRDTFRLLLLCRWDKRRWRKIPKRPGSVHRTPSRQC
M1 ag: human M1 muscarinic receptor agonists, primary screen, Fluo-8 calcium fluorescence, CHO-K1 cells, HTS; Muscarinic acetylcholine receptor M1 (Homo sapiens), P11229; hit rate 0.33% among 360,000; CHO-K1 hM1, agonist mode; 0% DMSO, 100% acetylcholine EC100; activation, % at 3 µM;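 active = activation above the run's mean compound activation plus 3 SD, cut at about 16% in these data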;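 note: peak over basal fluorescence ratio within a 140 s kinetic read after compound addition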
CHRM1 antagonist: human M1 muscarinic receptor antagonists, primary screen, CHO-K1 cells, Fluo-8 calcium fluorescence, 1536-well | Muscarinic acetylcholine receptor M1 (Homo sapiens), P11229 | CHO-K1 hM1, ACh EC80 antagonist | inhibition, % at 3 µM | hit rate 1.3% among 360,000;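 active = percent inhibition above its own plate's cutoff, namely the mean of that plate's compound wells plus 3 SD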;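 note: peak over basal fluorescence ratio during 140 s after agonist addition; 0% = ACh EC80 plus DMSO and 100% = DMSO alone without agonist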
Active calls of the source: *; . = no result shown.

SMILES	M5 PAM	CHRM5 agonist	M5 antag	M1 PAM	M1 ag	CHRM1 antagonist
Cc1ccc(-c2nn(-c3ccccc3)cc2C2CC(c3cccs3)=NN2C(=O)CCCC(=O)O)cc1 (configuration not stated)	6	0	-10	6	-2	-2
CCOC(=O)C1CCCN(c2c(C(=O)c3ccccc3)cnc3ccc(OC)cc23)C1 (configuration not stated)	-20	32*	7	-29	62*	51*
COc1cc(C(=O)NCc2ccccc2)ccc1OC(F)F	-6	-2	10	-2	-4	4
COc1ccc(C(CNC(=O)c2ccc(S(=O)(=O)N(C)C)cc2)N(C)C)cc1 (configuration not stated)	-2	-2	-2	-8	-13	7
O=C(c1ccc(=O)[nH]c1)N(Cc1cccs1)C1(C(=O)NC2CCCC2)CCCCC1	1	-3	-1	15	-7	-15
COCC(=O)N1C[C@H]2CON(C)[C@H]2C[C@H]1c1cccc(-c2ccc(C#N)cc2)c1	-2	0	-1	5	-2	-10
CCOC(=O)C(Cc1ccc(O)cc1)NC(=O)CCc1c[nH]c2ccccc12 (configuration not stated)	-4	15	4	0	21*	-3
CCN(CC)CCC(=O)N1c2ccccc2Sc2ccc(Cl)cc21	-19	-1	99*	-26	-7	100*
CC1CCCC(C)N1CCOc1cc(N)ccc1C#N (configuration not stated)	2	-7	13	1	-7	-3
O=C(NNC(=O)c1ccccc1F)c1ccc(-n2cncn2)c([N+](=O)[O-])c1	0	-1	7	-12	1	36*
CCN1CCN(c2ccc(NC(=O)c3cc4ccccc4cc3OC)cc2C)CC1	-42	-9	56*	-22	-5	99*
CCC(=O)Nc1ccc(NC(=S)NC(=O)/C=C/c2ccco2)cc1	-2	-2	8	14	-2	-18
C=C(C)COc1ccc(-c2ncnc(C(F)(F)F)c2-c2ccccc2)c(O)c1	-14	-6	17	-26	-11	37*
O=C(Nc1cc(Cl)ccc1Cl)C1Cc2ccccc2O/C1=N\O (configuration not stated)	2	-5	1	3	-6	0
COc1ccc(/C=N/NC(=O)c2nc(-c3ccccc3)cc(-c3ccccc3)n2)cc1O	-19	9	16	-19	-6	38*
CCN(CC)C(NC(=O)c1ccccc1)C(=O)c1ccccc1 (configuration not stated)	-5	-3	-2	8	-3	-43
COc1ccc(-c2sc3cc4c(cc3c2C#Cc2ccc(N)cc2)OCO4)cc1	10	26*	3	-9	1	19
O=C(Nc1cccnc1)c1ccc(-c2ccccc2)cc1	-9	-1	4	1	-3	0
COc1ccc(C2=CSC3=NCCN23)cc1OC	1	-1	10	-4	-3	8
Cc1cc(C)n2nc(C(=O)Nc3ccc(S(=O)(=O)N(C)C)cc3)nc2n1	1	1	5	4	-3	-6
COc1ccc(CCNC(=O)c2ccc3c(c2)N(Cc2ccccc2)CCS3)cc1OC	-16	-3	25	-14	1	39*
Cc1c(NC(=O)/C(=C/c2cccs2)c2cccs2)c(=O)n(-c2ccccc2)n1C	-2	-8	-1	-27	-11	54*
CCCNC(=O)c1nnsc1S(=O)(=O)c1ccc(Cl)cc1	-1	-2	6	-20	-6	96*
CCCCCCCCCCCCCCCC[n+]1ccccc1	-19	-2	86*	.	.	.
CN(C)c1nc2c(c(=O)[nH]c(=O)n2C)n1CCCc1ccccc1	-4	2	0	-1	-1	5
